From BindingDB's records for doi:10.1016/j.ejmech.2016.07.006 (Csir-Indian Institute of Integrative Medicine, 2016)
pIC50: −log10 of the molar value.

Columns and labels:
[1] = biological target: T1, Phosphatidylinositol 4,5-bisphosphate 3-kinase catalytic subunit delta isoform (Homo sapiens, UniProt O00329); assay: Inhibition of PI3Kdelta (unknown origin) using diC8 PIP2 as substrate after 120 mins by ADP-glo assay
T1 sequence (O00329 whole entry): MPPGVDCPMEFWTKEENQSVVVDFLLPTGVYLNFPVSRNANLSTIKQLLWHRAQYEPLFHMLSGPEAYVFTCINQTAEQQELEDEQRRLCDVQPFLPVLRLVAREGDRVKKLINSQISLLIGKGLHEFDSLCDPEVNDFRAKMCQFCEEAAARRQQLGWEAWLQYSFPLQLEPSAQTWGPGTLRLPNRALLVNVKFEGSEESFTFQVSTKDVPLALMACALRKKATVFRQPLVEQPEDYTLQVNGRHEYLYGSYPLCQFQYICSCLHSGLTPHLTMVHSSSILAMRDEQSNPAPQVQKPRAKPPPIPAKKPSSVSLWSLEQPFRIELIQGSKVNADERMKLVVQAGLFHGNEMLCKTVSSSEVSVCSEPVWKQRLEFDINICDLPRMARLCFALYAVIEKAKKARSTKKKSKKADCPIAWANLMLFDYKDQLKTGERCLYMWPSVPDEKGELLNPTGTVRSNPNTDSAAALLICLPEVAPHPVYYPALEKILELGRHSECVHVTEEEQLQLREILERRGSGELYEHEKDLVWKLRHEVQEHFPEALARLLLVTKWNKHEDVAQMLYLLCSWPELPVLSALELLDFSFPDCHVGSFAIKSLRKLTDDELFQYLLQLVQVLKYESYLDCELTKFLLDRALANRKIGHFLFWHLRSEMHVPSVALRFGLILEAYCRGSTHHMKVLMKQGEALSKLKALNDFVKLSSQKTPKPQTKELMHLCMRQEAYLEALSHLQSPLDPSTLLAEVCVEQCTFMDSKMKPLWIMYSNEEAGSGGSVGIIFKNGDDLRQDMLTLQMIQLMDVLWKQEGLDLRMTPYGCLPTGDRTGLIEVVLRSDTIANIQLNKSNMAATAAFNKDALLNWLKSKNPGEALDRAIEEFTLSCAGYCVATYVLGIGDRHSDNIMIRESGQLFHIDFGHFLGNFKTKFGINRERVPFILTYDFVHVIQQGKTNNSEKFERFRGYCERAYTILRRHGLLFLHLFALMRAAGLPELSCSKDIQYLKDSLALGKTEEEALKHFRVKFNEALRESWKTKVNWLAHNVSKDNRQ
In short: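 Delta isoform reacted 120 min in glycine-NaOH pH 8.5 buffer (50 mM KCl, 2.5 mM MgCl2, 1 mM DTT, 0.05% CHAPS) with 0.01 mM ATP and 0.05 mM diC8 PIP2; ADP formed detected by ADP-Glo (40 min) plus detection buffer (40 min) luminescence. Dundee profiling centre.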

[2] = biological target: Phosphatidylinositol 4,5-bisphosphate 3-kinase catalytic subunit beta isoform (Homo sapiens, UniProt P42338); assay: Inhibition of PI3Kbeta (unknown origin) using diC8 PIP2 as substrate after 60 mins by ADP-glo assay
[3] = biological target: Phosphatidylinositol 4,5-bisphosphate 3-kinase catalytic subunit alpha isoform (Homo sapiens, UniProt P42336); assay: Inhibition of PI3Kalpha (unknown origin) using diC8 PIP2 as substrate after 80 mins by ADP-glo assay
Chain of Phosphatidylinositol 4,5-bisphosphate 3-kinase catalytic subunit alpha isoform (P42336 whole entry, canonical isoform): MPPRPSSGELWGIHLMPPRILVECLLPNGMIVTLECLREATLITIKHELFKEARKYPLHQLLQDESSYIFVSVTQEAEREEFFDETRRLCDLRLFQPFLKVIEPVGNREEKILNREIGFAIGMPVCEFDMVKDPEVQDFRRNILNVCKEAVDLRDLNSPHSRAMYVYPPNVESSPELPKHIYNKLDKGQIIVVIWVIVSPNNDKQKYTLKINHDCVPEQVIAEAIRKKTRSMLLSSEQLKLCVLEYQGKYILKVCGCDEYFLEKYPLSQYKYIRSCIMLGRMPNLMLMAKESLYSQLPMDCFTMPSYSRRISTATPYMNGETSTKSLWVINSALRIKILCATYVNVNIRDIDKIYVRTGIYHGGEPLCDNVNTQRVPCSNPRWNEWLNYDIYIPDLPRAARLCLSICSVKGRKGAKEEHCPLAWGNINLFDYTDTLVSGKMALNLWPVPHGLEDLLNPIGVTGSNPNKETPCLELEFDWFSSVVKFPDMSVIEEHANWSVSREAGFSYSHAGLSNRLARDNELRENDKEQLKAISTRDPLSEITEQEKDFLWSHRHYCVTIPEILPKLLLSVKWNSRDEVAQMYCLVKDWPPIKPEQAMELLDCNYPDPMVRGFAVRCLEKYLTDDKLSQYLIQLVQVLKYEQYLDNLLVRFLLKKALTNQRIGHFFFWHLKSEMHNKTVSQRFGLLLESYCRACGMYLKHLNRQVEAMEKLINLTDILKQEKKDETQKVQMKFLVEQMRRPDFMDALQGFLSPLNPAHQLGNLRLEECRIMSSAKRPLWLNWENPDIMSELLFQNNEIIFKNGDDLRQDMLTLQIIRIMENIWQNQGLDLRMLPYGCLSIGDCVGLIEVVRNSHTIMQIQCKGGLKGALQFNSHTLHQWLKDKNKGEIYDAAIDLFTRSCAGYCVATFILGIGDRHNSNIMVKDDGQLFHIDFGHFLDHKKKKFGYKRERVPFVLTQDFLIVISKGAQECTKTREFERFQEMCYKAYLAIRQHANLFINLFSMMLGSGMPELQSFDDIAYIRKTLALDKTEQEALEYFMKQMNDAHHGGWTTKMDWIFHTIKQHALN

Chain of Phosphatidylinositol 4,5-bisphosphate 3-kinase catalytic subunit beta isoform (P42338 whole entry, canonical isoform): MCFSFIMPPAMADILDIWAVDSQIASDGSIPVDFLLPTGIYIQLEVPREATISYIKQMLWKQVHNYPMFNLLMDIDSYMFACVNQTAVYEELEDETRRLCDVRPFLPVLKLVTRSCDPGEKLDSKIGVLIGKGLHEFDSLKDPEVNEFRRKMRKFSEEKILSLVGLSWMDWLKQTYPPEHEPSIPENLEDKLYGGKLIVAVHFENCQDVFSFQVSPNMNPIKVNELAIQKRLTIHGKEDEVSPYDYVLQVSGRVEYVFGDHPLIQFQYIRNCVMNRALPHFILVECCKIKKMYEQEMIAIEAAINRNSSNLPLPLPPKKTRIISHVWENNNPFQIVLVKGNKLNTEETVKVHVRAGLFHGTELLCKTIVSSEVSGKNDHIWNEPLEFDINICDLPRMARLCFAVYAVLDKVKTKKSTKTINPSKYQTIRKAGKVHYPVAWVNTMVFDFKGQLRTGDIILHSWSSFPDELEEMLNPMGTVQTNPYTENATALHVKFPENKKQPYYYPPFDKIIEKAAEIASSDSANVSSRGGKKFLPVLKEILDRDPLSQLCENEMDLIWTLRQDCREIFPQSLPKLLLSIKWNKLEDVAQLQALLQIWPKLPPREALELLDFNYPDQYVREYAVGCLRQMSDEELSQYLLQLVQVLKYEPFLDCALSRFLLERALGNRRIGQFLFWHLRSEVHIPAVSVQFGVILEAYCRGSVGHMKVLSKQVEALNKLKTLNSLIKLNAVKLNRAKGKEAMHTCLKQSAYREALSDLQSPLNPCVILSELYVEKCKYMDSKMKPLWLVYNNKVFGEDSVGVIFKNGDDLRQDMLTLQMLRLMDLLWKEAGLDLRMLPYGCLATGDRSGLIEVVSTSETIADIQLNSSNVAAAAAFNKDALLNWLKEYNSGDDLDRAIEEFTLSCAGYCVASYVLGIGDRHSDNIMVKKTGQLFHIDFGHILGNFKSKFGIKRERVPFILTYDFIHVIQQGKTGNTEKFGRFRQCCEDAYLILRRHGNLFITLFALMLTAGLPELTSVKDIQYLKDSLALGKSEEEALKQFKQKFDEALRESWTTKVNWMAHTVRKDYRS

Row | pIC50 [1] | pIC50 [2] | pIC50 [3] | SMILES
1 | < 5.00 | < 5.00 |  | N#CCc1ccc(Nc2ncnc3ccc(-c4ccc5c(c4)OCO5)cc23)cc1
2 |  | < 4.70 |  | N#CCc1ccc(Nc2ncnc3ccc(-c4cncc5ccccc45)cc23)cc1
3 | < 5.00 | < 5.00 |  | N#CCc1ccc(Nc2ncnc3ccc(-c4ccc5c(c4)OCCO5)cc23)cc1
4 | < 5.00 | < 5.00 |  | N#CCc1ccc(Nc2ncnc3ccc(-c4cccc([N+](=O)[O-])c4)cc23)cc1
5 | < 5.00 | < 5.00 |  | N#CCc1ccc(Nc2ncnc3ccc(-c4ccncc4)cc23)cc1
6 | < 5.00 | < 5.00 |  | CC(=O)c1ccc(-c2ccc3ncnc(Nc4ccc(CC#N)cc4)c3c2)cc1
7 | < 5.00 | < 5.00 | < 5.00 | C=Cc1ccc(-c2ccc3ncnc(Nc4ccc(CC#N)cc4)c3c2)cc1
8 | < 5.00 | < 5.00 |  | N#CCc1ccc(Nc2ncnc3ccc(-c4ccc5[nH]ccc5c4)cc23)cc1
